PMC3983356 (The Journal of Physical Chemistry. B, 2014)
Values joined by “and” are separate entries in the source; they are usually repeats but may differ in a detail not shown here. Equal entries are not always repeated. Where two headings read alike, the source gives them in different places.

Key:
[1] = Critical micelle concentration by DPH fluorimetric method; type: physicochemical
In short: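 Fluorimetric CMC determination: 10 μL of 1 mM diphenylhexatriene (DPH) in tetrahydrofuran added to test detergent serially diluted in ECS (pH 7.45, HEPES-buffered saline with glucose). Excitation 358 nm, emission scanned 400–500 nm. CMC taken at the sharp rise in fluorescence as DPH enters micelles.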

HEK 293A cells [2] = experiment: Ensemble whole cell patch clamp; type: cell-based; details: for change in membrane conductivity compared to ECS controls: 0.004 and 0.04 mM SDS, 0.0001 and 0.001 mM CTAB; for concentration at which increased membrane permeability is induced: current change 900 s after exposure, superfusion
HEK293A cells = experiment: XTT assay; type: cell-based; details: 20 min
In short: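 HEK293A cells were seeded at 100000 cells/well and incubated overnight at 37 °C, 5% CO2. Cells were exposed 20 min to test compound in ECS, or to ECS alone, then the supernatant was replaced with PBS. XTT reagent (solution A:B, 50:1) was added and incubated 2 h at 37 °C. A490 minus A690 was read, and % viability was expressed relative to ECS-treated cells.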

HEK 293A cells [3] = type: cell-based; details: for reversal of increased conductivity at end of experiment (600 s): 0.2 mM SDS 30 s exposure, 0.1 mM CTAB 10 s, 0.137 mM ORB 10 s; for reversibility of increased permeability induced within 10 s of exposure: 0.2 mM SDS, 0.1 mM CTAB, 0.137 mM ORB, 15 min after exposure
In short: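 IonFlux 16 whole-cell patch clamp of HEK 293A cells in ECS at sub-solubilising test concentrations, applied for 10, 30 or 300 s. Exposure was followed by ECS perfusion for 900 s. Membrane current was tracked for reversal. Controls were ECS alone or ECS + 5% DMSO, the vehicle for the rhodamine lipid probe.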

HEK 293A cells [4] = type: cell-based; details: for Dw ± standard error (detergent in water, intercept): quiescent, onset of increased permeability; for partition constant K [lower bound, upper bound]: range from error in Rb and intercept
In short: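 HEK 293A cells (passages 12–17) detached with detachin, rested in serum-free medium, then 1.5, 5, 10 or 15 million cells in ECS incubated 15 min with graded detergent. Cells were pelleted at 1000 rpm, resuspended in ECS and patched on an IonFlux 16 ensemble whole-cell system with K-aspartate intracellular solution. Time-averaged current over the first 4 min served as the permeability read-out. Detergent giving a 1 nA rise ×15 estimated the onset. Onset concentration vs lipid concentration was fitted linearly: slope Rb, intercept Dw.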

[5] = POPC vesicles; cited from earlier work
[6] = POPC/POPG vesicles; cited from earlier work
[7] = depending on size, composition of vesicles and temperature; cited from earlier work
HEK 293A cells [8] = experiment: Fluorescence microscopy of patched cells; type: cell-based; details: ORB at all three concentrations, 10 min
HEK 293A cells [9] = experiment: Quiescent partitioning experiment with trypan blue assay; type: cell-based; details: range from error estimate
In short: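 Cationic detergent only. HEK 293A cells in ECS were pretreated 15 min with graded detergent concentrations as in the patch-clamp partitioning protocol. Trypan blue exclusion, not patch clamp, served as the membrane-permeability marker. Onset concentration was plotted against cellular lipid concentration and fitted linearly (slope Rb, intercept Dw). K was derived from R and Dw and reported as a range.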

[10] = 0.004–0.04 mM SDS, 0.0001–0.001 mM CTAB
[11] = 0.2 and 2 mM SDS, 0.1, 1 and 10 mM CTAB, 0.035, 0.14 and […] ORB
[12] = 2 mM SDS, 1 and 10 mM CTAB, 1.37 mM ORB
[13] = 0.004–0.2 mM SDS, 0.001–0.1 mM CTAB, 0.0137–0.137 mM ORB

SMILES	critical micelle concentration (CMC) in ECS [1]	CMC in water [1]	time of onset of current increase after compound release (HEK 293A cells [2]; 0.2 mM SDS, 0.1 mM CTAB)	group of current traces (HEK 293A cells [2]; 0.2 mM SDS, 0.1–10 mM CTAB)	time of onset of current increase after compound release (HEK 293A cells [2]; 2 mM SDS, 1 mM CTAB)	change in membrane conductivity compared to ECS controls (HEK 293A cells [2])	group of current traces (HEK 293A cells [2]; [10])	change in membrane current compared to ECS controls (HEK 293A cells [2]; [11])	concentration at which increased membrane permeability is induced (HEK 293A cells [2])	metabolic activity of exposed cells (XTT) (HEK293A cells; [12])	metabolic activity of exposed cells (XTT) (HEK293A cells; [13])	reversal of increased conductivity at end of experiment (600 s) (HEK 293A cells [3])	reversibility of increased permeability induced within 10 s of exposure (HEK 293A cells [3])	Dw ± standard error (detergent in water, intercept) (HEK 293A cells [4])	partition constant K [lower bound, upper bound] (HEK 293A cells [4])	partition constant K [5]	other results
CCCCCCCCCCCCOS(=O)(=O)[O-].[Na+] [SDS, sodium dodecyl sulfate]	0.8 to 1 mM and ~0.8 mM	6 to 8 mM	2 to 3 s	2	1 s	does not result in an increase in conductivity	1	initial sharp increase in current	200 µM	reduced metabolic activity	do not show a loss in metabolic activity	not reversed	not reversible for over 15 min	29 ± 10	16300–39200 M^–1	33000 M^–1	duration of initial change in current (HEK 293A cells [2]; 0.2 mM SDS): 3 to 4 s; duration of subsequent slow current increase (HEK 293A cells [2]; 0.2 mM SDS): 67 ± 25 s; current reached at the end of 15 min (HEK 293A cells [2]; 0.2 mM SDS, total current of 20 cells): ~50 nA; final current level (HEK 293A cells [2]; 2 mM SDS): eventually reached open channel current levels; group of current traces (HEK 293A cells [2]; 2 mM SDS): 3; time to reach open channel current (HEK 293A cells [2]; 2 mM SDS, except one trace that took 871 s): 120 ± 61 s; time within which large and sudden increase in conductivity occurs (HEK 293A cells [2]; 0.2 and 2 mM SDS): 1 to 3 s; partition constant K [6]: 37000 M^–1; partition constant K [7]: 12500 to 70000 M^–1
CCCCCCCCCCCCCCCCCCOC(=O)c1ccccc1-c1c2ccc(=[N+](CC)CC)cc-2oc2cc(N(CC)CC)ccc12.[Cl-] [ORB, octadecyl rhodamine B]								increased the membrane current significantly		reduced metabolic activity	do not show a loss in metabolic activity	not reversed	not reversible for over 15 min	7.3 ± 3.1	24000–99000 M^–1		change in membrane current compared to controls (HEK 293A cells [2]; 0.014 (0.0137) mM ORB): significantly different from the ECS control but not 0.007 mM ORB; state of cells after ORB exposure (ORB fluorescence) (HEK 293A cells [8]): fluorescent and intact
CCCCCCCCCCCCCCCC[N+](C)(C)C [CTAB, cetyltrimethylammonium bromide]	0.03 to 0.06 mM and ~0.06 mM	1 to 2 mM	2 to 3 s and 1 to 3 s	2	1 s	did not cause a change in conductance	1	rapid increase in membrane current	10 µM	reduced metabolic activity	do not show a loss in metabolic activity	not reversed	not reversible for over 15 min	4.2 ± 2.8	29000–476000 M^–1	350000 M^–1	current eventually reached as fraction of open channel current (HEK 293A cells [2]; 0.01 mM CTAB): 1/3; change in membrane current compared to ECS controls (HEK 293A cells [2]; 0.01 mM CTAB (below CMC)): slow increase in current; time of onset of current increase after compound release (HEK 293A cells [2]; 10 mM CTAB): 1 s; partition constant K range (trypan blue assay) (HEK 293A cells [9]): 37000 to 67000 M^–1
